G6PDH CS – L. mesenteroides G6PDH inhibition counter-screen. hit rate 0.12% among 200,000. Purified L. mesenteroides G6PDH, diaphorase/resazurin coupled fluorescence, 45 min. inhibition, % at 5 µM
Diaph act CS – counter-screen for diaphorase-based assays: diaphorase activators and chemical reducers; Diaphorase/resazurin coupled assay, resorufin fluorescence, 16 min; hits give high values; 1 = vehicle wells, 0 = NADH-free wells; activation factor at 20 µM; hit rate 0.005% among 190,000; AID 1229;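 active = diaphorase activity raised at least twofold by the compound at 20 µM; inactive = activation factor below 2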
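Material: Clostridium kluyveri diaphorase, purified enzyme; Quantity: enzyme 0.07 U/mL final; Medium: HEPES pH 7.4 buffer with MgCl2 and Tween 20; Dosing: single compound dose of 20 µM, 1% DMSO final; Schedule: 16 min reaction at room temperature; Measured by: red resorufin fluorescence at 544/590 nm excitation/emission.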
PfG6PD inh – PfG6PD (Plasmodium falciparum) enzyme inhibition; inhibition, % at 20 µM; hit rate 0.78% among 350,000; PfGluPho enzyme, NADPH resazurin-diaphorase fluorescence;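 active = inhibition reaching at least a set limit at 20 µM in the primary screen, cut at about 59% in these data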;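 note: 0% = DMSO wells with substrate and 100% = DMSO wells lacking glucose-6-phosphate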
Redox H2O2 prof – compounds producing H2O2 with reducing agent – biochemical, NIH compound library profiling, artefact control for MLSCN library redox annotation, primary screen; activation, % at 10 µM; AID 878; DTT-dependent redox cycling H2O2, phenol red/HRP absorbance; 100% = 100 µM peroxide control, 0% = buffer; hit rate 0.03% among 200,000;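 active = activation of at least 50% relative to the plate's high and low controls in the primary single-dose screen; inactive = activation below 50%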;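 note: compound incubated with DTT at 0.8 mM final as the reducing agent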
Diaphorase inh – diaphorase inhibition or chemical oxidation counter-screen; diaphorase resazurin-to-resorufin fluorescence, NADH, 16 min; bacterial (C. kluyveri) enzyme, not human; inhibition, % at 20 µM; hit rate 0.69% among 190,000; AID 1217;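 active = primary screen inhibition at 20 µM above a set limit, cut at about 50% in these data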;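 note: plate controls were DMSO with full reaction for no effect and wells lacking NADH for full effect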
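Test system: diaphorase enzyme from Clostridium kluyveri; amount: diaphorase at 0.14 U/mL in enzyme working solution; detection: fluorescence of resorufin formed from resazurin, Ex 544/Em 590 nm; times: reaction incubation of 16 min at room temperature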
Lmaj promast – reduces viability of Leishmania major promastigotes. resazurin fluorescence viability. inhibition, % at 10 µM. hit rate 9% among 200,000;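 note: promastigotes grown with compound for 44 hours at 28 °C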
An asterisk follows results filed as active. Many of the other results were omitted from the sample, so hits are more common in it than they were. Cut-off read from the data, not from the text of the source, unless noted: active = inhibition above about 50%; inactive = the rest.

`COc1cccc(CNC[C@H]2O[C@@H](n3ccc(N)nc3=O)[C@H](O)[C@@H]2O)c1OCc1ccc(F)cc1Cl` gave PfG6PD inh 13.
Screening COc1cc(CNCCSc2nnnn2C)cc(Br)c1OCc1ccc(F)cc1 returned G6PDH CS 9, Diaph act CS 0.9, PfG6PD inh -6, Redox H2O2 prof 0, Diaphorase inh 9 and Lmaj promast 95*.
`COC(=O)c1cc2ccsc2n1Cc1nc(-c2ccc(Cl)cc2)oc1C` gave G6PDH CS -7, Diaph act CS 0.9, PfG6PD inh 18, Redox H2O2 prof -1, Diaphorase inh 15 and Lmaj promast 99*.
`CCOC(=O)N1CCN(S(=O)(=O)c2ccc(C(=O)Nc3nnc(C4CC4)o3)cc2)CC1` gave G6PDH CS 19, Diaph act CS 0.8, PfG6PD inh -36, Redox H2O2 prof 0, Diaphorase inh 16 and Lmaj promast -11.
Screening CCCCNCCOCCOc1ccccc1-c1ccccc1 returned G6PDH CS 9, Diaph act CS 0.9, PfG6PD inh 6, Redox H2O2 prof 0, Diaphorase inh 10 and Lmaj promast 92*.
`Cc1ccc(-c2nn(-c3ccccc3)c3[nH]c(=O)c(CNCc4ccccc4)cc23)cc1` gave G6PDH CS 4, Diaph act CS 0.9, PfG6PD inh -5, Redox H2O2 prof 0, Diaphorase inh 6 and Lmaj promast 97*.
Nc1ccc(Nc2nc(-c3ccncc3)cs2)cc1 was read as G6PDH CS -4, Diaph act CS 0.8, PfG6PD inh 20, Redox H2O2 prof -1, Diaphorase inh 18 and Lmaj promast 81*.
Screening CCOc1ccc(NC(=O)CN(C)CC(=O)Nc2cc(Cl)ccc2C#N)cc1OCC returned G6PDH CS -2, Diaph act CS 0.9, PfG6PD inh -2, Redox H2O2 prof 0, Diaphorase inh 8 and Lmaj promast 86*.
Screening Cc1ccc(-c2nc3ncccc3o2)cc1NC(=O)CC(C)C returned G6PDH CS 19, Diaph act CS 0.9, PfG6PD inh 1, Redox H2O2 prof 0, Diaphorase inh 10 and Lmaj promast 92*.
Screening CC(C)c1cccc(C(C)C)c1OCCCCN1CCCC1 returned G6PDH CS 6, Diaph act CS 0.9, PfG6PD inh -6, Redox H2O2 prof 0, Diaphorase inh 6 and Lmaj promast 92*.
COc1ccccc1-n1c(SCC(=O)NC2CCS(=O)(=O)C2)nc2cc([N+](=O)[O-])ccc21 (stereo not drawn) was read as G6PDH CS -4, Diaph act CS 0.9, PfG6PD inh 46, Redox H2O2 prof 0, Diaphorase inh 12 and Lmaj promast 0.
Screening O=C(CCc1ccccc1)NC(c1cccs1)c1cc(Cl)c2cccnc2c1O (stereo not drawn) returned G6PDH CS 4, Diaph act CS 1.1, PfG6PD inh -19, Redox H2O2 prof -9, Diaphorase inh -6 and Lmaj promast 99*.
Screening Cc1nc2nc(NC(=O)c3ccco3)[nH]n2c(=O)c1C returned PfG6PD inh 11.
For Cc1ccc(Cc2c(-c3ccc(C)cc3)nc3ccc(Br)cn23)cc1 the results were PfG6PD inh 48.
For COCCN(CCOC)S(=O)(=O)c1ccc(C(=O)Nc2nnc(C3CC3)o2)cc1 the results were G6PDH CS -16, Diaph act CS 0.9, PfG6PD inh -24, Redox H2O2 prof 2, Diaphorase inh 14 and Lmaj promast -6.
`CC1=Nc2ccccc2N=C(NC(=O)c2ccccc2)C1c1ccccc1` (stereo not drawn) gave G6PDH CS 4, Diaph act CS 0.8, PfG6PD inh 8, Redox H2O2 prof 1, Diaphorase inh 21 and Lmaj promast 54*.
`C=CCn1c(SCC(=O)NCc2ccccc2)nnc1C1CCCCC1` gave G6PDH CS 5, Diaph act CS 0.9, PfG6PD inh -4, Redox H2O2 prof 0, Diaphorase inh 9 and Lmaj promast 78*.
CCOC(=O)C1(Cc2cccc(OC)c2)CCN(Cc2cccc(OC)c2O)CC1 was read as G6PDH CS 9, Diaph act CS 0.8, PfG6PD inh 31, Redox H2O2 prof -1, Diaphorase inh 21 and Lmaj promast 72*.
For Cn1c(Sc2ccc([N+](=O)[O-])cc2C(F)(F)F)nnc1-c1ccccc1 the results were G6PDH CS 4, Diaph act CS 1, PfG6PD inh -7, Redox H2O2 prof -7, Diaphorase inh 5 and Lmaj promast 62*.
C[C@@H](CN1CCC(Cc2ccccc2)CC1)[C@@H](O)c1ccc(O)cc1 was read as PfG6PD inh 4.
For COc1cc(OC)cc(C(=O)Nc2nc3ccccc3[nH]2)c1 the results were G6PDH CS 14, Diaph act CS 1, PfG6PD inh -1, Redox H2O2 prof 0, Diaphorase inh 3 and Lmaj promast 64*.
CC[n+]1c(/C=C/c2ccc(N(C)C)cc2)ccc2ccccc21 was read as G6PDH CS 4, Diaph act CS 1, PfG6PD inh 15, Redox H2O2 prof 1, Diaphorase inh -1 and Lmaj promast 100*.
CC12CCC(C(=O)O)(c3nc4cc([N+](=O)[O-])ccc4nc31)C2(C)C (stereo not drawn) was read as PfG6PD inh 13.
For Cc1ccc2nc(N/N=C/c3ccccc3C#N)nc(-c3ccccc3)c2c1 the results were G6PDH CS 6, Diaph act CS 1, PfG6PD inh 14, Redox H2O2 prof -3, Diaphorase inh 1 and Lmaj promast 62*.
`CC(Sc1nnc(-c2ccco2)n1C)C(=O)Nc1nccs1` (stereo not drawn) gave PfG6PD inh -2.
`Cc1nn(-c2ccc(Cl)cc2)c(Cl)c1/C=C(\C#N)C(N)=O` gave G6PDH CS -6, Diaph act CS 0.9, PfG6PD inh 0, Redox H2O2 prof 0, Diaphorase inh 14 and Lmaj promast 24.
For CC(C)N(CCc1ccncc1)C(=O)Nc1ccc(Cl)c(Cl)c1 the results were G6PDH CS 2, Diaph act CS 0.9, PfG6PD inh -16, Redox H2O2 prof -3, Diaphorase inh 12 and Lmaj promast 92*.
Screening COc1cccc(-c2c(C(=O)N/N=C(\C)c3cccs3)nnn2-c2nonc2N)c1 returned PfG6PD inh 13.
CCN1C(=O)C2(C(C#N)=C(N)Oc3c2c(C)nn3-c2ccccc2)c2ccccc21 (stereo not drawn) was read as G6PDH CS 28, Diaph act CS 0.7, PfG6PD inh 9, Redox H2O2 prof 2, Diaphorase inh 30 and Lmaj promast 86*.

Compound activity (PubChem BioAssay)
